Assay results from ChEMBL document CHEMBL2021854, “2-Aminopyrimidine based 4-aminoquinoline anti-plasmodial agents. Synthesis, biological activity, structure-activity relationship and mode of action studies” (Eur J Med Chem, 2012).
pEC50, pIC50: −log10 of the molar value.

Experiments:
MDCK = experiment: Cytotoxicity against MDCK cells assessed as cell viability by colorimetric formazan-based MTS assay; parameters: species or system Canis lupus familiaris; settings: dog, mdck
Outline: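 Cytotoxicity on MDCK cells; 50% cytotoxic concentration from cell viability measured by colorimetric formazan-based MTS assay.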

Punta Toro virus = experiment: Antiviral activity against Punta Toro virus infected in african green monkey Vero cells assessed as inhibition of virus-induced cytopathogenicity after 4 days; format: functional, organism-based; settings: 96 h
Outline: (§1)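 Confluent HEL, Vero or HeLa monolayers were inoculated with 100 CCID50 of virus in the presence of varying concentrations of compound. Cytopathicity was scored when it reached completion in untreated, virus-infected control cultures.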

Heme = experiment: Binding affinity to monomeric heme in HEPES buffer at pH 5.6 by spectrophotometric analysis
[1] = Cytotoxicity against african green monkey Vero cells assessed as minimum compound concentration required to causes microscopically detectable alteration of normal cell morphology; format: cell-based; settings: chlorocebus sabaeus
Outline: (§2)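 Confluent, non-proliferating cell cultures were exposed to the compounds. The endpoint was the minimum concentration producing a microscopically detectable alteration of normal cell morphology.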

[2] = Cytotoxicity against cat CRFK cells assessed as cell viability by colorimetric formazan-based MTS assay; parameters: species or system Felis catus; settings: crfk
Sindbis virus = experiment: Antiviral activity against Sindbis virus infected in african green monkey Vero cells assessed as inhibition of virus-induced cytopathogenicity after 4 days; format: functional, organism-based; settings: 96 h; outline: as §1
mu-oxodimeric heme = experiment: Binding affinity to mu-oxo heme in HEPES buffer at pH 5.8 by UV-visible spectrophotometry analysis
[3] = Cytotoxicity against human HEL cells assessed as minimum compound concentration required to causes microscopically detectable alteration of normal cell morphology; format: cell-based; outline: as §2
Coxsackievirus B4 = experiment: Antiviral activity against Coxsackie virus B4 infected in african green monkey Vero cells assessed as inhibition of virus-induced cytopathogenicity after 4 days; format: functional, organism-based; settings: Enterovirus B, 96 h; outline: as §1
[4] = Inhibition of beta-hematin formation assessed as Ferriprotoporphyrin IX biomineralisation at 1 mg/ml after 24 hrs; format: functional
Outline: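 Hemin chloride (0.5 mg/ml in DMSO) mixed with 0.5 M sodium acetate buffer pH 4.4 and drug or solvent control, incubated 37 °C for 24 h. Pellet washed with DMSO to remove unreacted hemin, dissolved in 0.1 N NaOH, absorbance read at 405 nm; percent inhibition relative to control. Highest concentration tested 1 mg/ml.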

[5] = Cytotoxicity against human HeLa cells assessed as minimum compound concentration required to causes microscopically detectable alteration of normal cell morphology; format: cell-based; outline: as §2
[6] = test system: Human immunodeficiency virus 1; experiment: Antiviral activity against HIV1 infected in human CEM cells assessed as inhibition of virus-induced cytopathic effect after 4 days; format: functional, organism-based; settings: Human immunodeficiency virus 1, CCRF-CEM, 96 h
Outline: (§3)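 CEM T-lymphocytes (~3 × 10^5 cells/ml) were infected with HIV-1 IIIB or HIV-2 ROD at ~100 CCID50, then immediately plated with a range of compound concentrations. Giant cell formation was scored microscopically after 4 days at 37 °C. Cytostatic activity was tested in parallel in uninfected CEM cells.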

Human respirovirus 3 = experiment: Antiviral activity against Parainfluenza-3 virus infected in african green monkey Vero cells assessed as inhibition of virus-induced cytopathogenicity after 4 days; format: functional, organism-based; settings: Human respirovirus 3, Vero, 96 h; outline: as §1
Influenza B virus [7] = experiment: Antiviral activity against Influenza B virus infected in MDCK cells assessed as reduction visual scoring of virus-induced cytopathogenicity after 4 days; format: functional, organism-based; settings: 96 h
Outline: (§4)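 MDCK monolayers infected with 100 CCID50 of influenza A (H1N1 or H3N2) or influenza B, with varying compound concentrations. Cytopathicity read when untreated infected controls reached complete CPE.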

[8] = test system: Vesicular stomatitis virus; experiment: Antiviral activity against Vesicular stomatitis virus infected in HeLa cells assessed as inhibition of virus-induced cytopathogenicity after 4 days; format: functional, organism-based; settings: 96 h
Outline: (§5)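 Confluent HEL or HeLa monolayers infected with 100 CCID50 of virus in the presence of varying compound concentrations.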

Influenza A virus [9] = experiment: Antiviral activity against Influenza A virus H1N1 infected in MDCK cells assessed as reduction visual scoring of virus-induced cytopathogenicity after 4 days; format: functional, organism-based; settings: 96 h; outline: as §4
Influenza B virus [10] = experiment: Antiviral activity against Influenza B virus infected in MDCK cells assessed as inhibition of virus-induced cytopathogenicity after 4 days by colorimetric formazan-based MTS assay; format: functional, organism-based; settings: 96 h
Nucleic Acid = experiment: Binding affinity to calf thymus DNA after 5 mins by spectrofluorometric analysis; format: nucleic-acid assay; settings: Bos taurus
Outline: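 Steady-state fluorescence titration at ambient temperature: compound held at 30 μM while DNA was varied (0.3–70 μM), working solutions diluted in methanol. Excitation 320 nm, emission 380 nm, slit 5 nm. Log K was calculated from quenching of the 380 nm emission.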

Plasmodium falciparum = experiment: Antiplasmodial activity chloroquine-resistant Plasmodium falciparum K1 infected in human A+ erythrocytes assessed as inhibition of [3H]-hypoxanthine incorporation after 24 hrs by scintillation counting; format: functional, organism-based
Influenza A virus [11] = experiment: Antiviral activity against Influenza A virus H3N2 infected in MDCK cells assessed as reduction visual scoring of virus-induced cytopathogenicity after 4 days; format: functional, organism-based; settings: 96 h; outline: as §4
Human betaherpesvirus 5 = experiment: Antiviral activity against Cytomegalovirus AD-169 infected in HEL cells assessed as inhibition of virus plaque formation after 4 days; format: functional, organism-based; settings: Human betaherpesvirus 5, AD169, HEL, 96 h
Felid alphaherpesvirus 1 = experiment: Antiviral activity against Feline herpesvirus infected in cat CRFK cells assessed as inhibition of virus-induced cytopathic effect after 4 days by colorimetric formazan-based MTS assay; format: functional, organism-based; settings: Felid alphaherpesvirus 1, CRFK, 96 h
Human alphaherpesvirus 3 [12] = experiment: Antiviral activity against […] expressing thymidine kinase infected in HEL cells assessed as reduction of virus plaque formation after 4 days; format: functional, cell-based; settings: Human alphaherpesvirus 3, strain Oka vaccine, 96 h
[13] = Selectivity index, ratio of CC50 for MDCK cells to IC50 for chloroquine-resistant Plasmodium falciparum K1; format: functional
Outline: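 Selectivity index computed as MTS-based CC50 on MDCK cells divided by IC50 against P. falciparum K1.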

[14] = test system: Vesicular stomatitis virus; experiment: Antiviral activity against Vesicular stomatitis virus infected in HEL cells assessed as inhibition of virus-induced cytopathogenicity after 4 days; format: functional, organism-based; settings: 96 h; outline: as §5
[15] = test system: Feline infectious peritonitis virus; experiment: Antiviral activity against FIPV infected in cat CRFK cells assessed as inhibition of virus-induced cytopathic effect after 4 days by colorimetric formazan-based MTS assay; format: functional, cell-based; settings: Alphacoronavirus 1, CRFK, 96 h
[16] = test system: Human immunodeficiency virus 2; experiment: Antiviral activity against HIV2 infected in human CEM cells assessed as inhibition of virus-induced cytopathic effect after 4 days; format: functional, organism-based; settings: Human immunodeficiency virus 2, CCRF-CEM, 96 h; outline: as §3
Human alphaherpesvirus 3 [17] = experiment: Antiviral activity against thymidine kinase-deficient […] infected in HEL cells assessed as reduction of virus plaque formation after 4 days; format: functional, organism-based; settings: Human alphaherpesvirus 3, 07-1, HEL, 96 h
HeLa = experiment: Cytotoxicity against human HeLa cells assessed as cell viability by colorimetric formazan-based MTS assay
Human alphaherpesvirus 1 = experiment: Antiviral activity against HSV1 KOS infected in HEL cells assessed as inhibition of virus-induced cytopathogenicity after 4 days; format: functional, organism-based; settings: Human alphaherpesvirus 1, KOS, 96 h; outline: as §5
[18] = test system: Mammalian orthoreovirus 1; experiment: Antiviral activity against Reovirus-1 infected in african green monkey Vero cells assessed as inhibition of virus-induced cytopathogenicity after 4 days; format: functional, organism-based; settings: Mammalian orthoreovirus 1, Vero, 96 h; outline: as §1
Influenza A virus [19] = experiment: Antiviral activity against Influenza A virus H3N2 infected in MDCK cells assessed as inhibition of virus-induced cytopathogenicity after 4 days by colorimetric formazan-based MTS assay; format: functional, organism-based; settings: 96 h

SMILES	CC50 (MDCK) [nM]	pEC50 (Punta Toro virus)	log Ks (Heme)	MCC [1] [µM]	CC50 [2] [µM]	pEC50 (Sindbis virus)	log Ks (mu-oxodimeric heme)	MCC [3] [µM]	pEC50 (Coxsackievirus B4)	inhibition [4] [%]	MCC [5] [µM]	pEC50 [6]	pEC50 (Human respirovirus 3)	pEC50 (Influenza B virus [7])	pEC50 [8]	pEC50 (Influenza A virus [9])	pEC50 (Influenza B virus [10])	log Ks (Nucleic Acid)	pIC50 (Plasmodium falciparum)	pEC50 (Influenza A virus [11])	further results
Cc1nc(NCCCCNc2ccnc3cc(Cl)ccc23)nc(-c2ccccc2[N+](=O)[O-])c1C(=O)OC(C)C	2300	< 4.70	4.97	100	27.2	< 4.70	6.31	20	< 4.70	100	100	< 5.70	< 4.70	< 6.10	< 4.70	< 6.10	< 6.10	3.39	8.44	< 6.10	pEC50 (Human betaherpesvirus 5): < 5.40; pEC50 (Felid alphaherpesvirus 1): < 4.70; pEC50 (Human alphaherpesvirus 3 [12]): 5.40; Ratio CC50/IC50 [13]: 638; pEC50 [14]: < 5.40; pEC50 [15]: < 4.70; pEC50 [16]: < 5.70; pEC50 (Human alphaherpesvirus 3 [17]): < 5.40; CC50 (HeLa): 4.4 µM; pEC50 (Human alphaherpesvirus 1): < 5.40; pEC50 [18]: < 4.70; pEC50 (Influenza A virus [19]): < 6.10
CCOC(=O)c1c(C)nc(NCCCCNc2ccnc3cc(Cl)ccc23)nc1-c1ccccc1	900	< 4.00	5.28	> 100	13.9	< 4.00	6.09	> 20	< 4.00	100	> 100	< 5.70	< 4.00	< 6.80	< 4.00	< 6.80	< 6.80	4.67	7.58	< 6.80	pEC50 (Human betaherpesvirus 5): 5.70; pEC50 (Felid alphaherpesvirus 1): < 5.40; pEC50 (Human alphaherpesvirus 3 [12]): 5.40; Ratio CC50/IC50 [13]: 34.41; pEC50 [14]: < 4.00; pEC50 [15]: < 5.40; pEC50 [16]: < 5.70; pEC50 (Human alphaherpesvirus 3 [17]): < 4.70; CC50 (HeLa): 1.84 µM; pEC50 (Human alphaherpesvirus 1): < 4.00; pEC50 [18]: < 4.00; pEC50 (Influenza A virus [19]): < 6.80
